Assay results taken from ChEMBL document CHEMBL4411297, “Discovery, synthesis and anti-atherosclerotic activities of a novel selective sphingomyelin synthase 2 inhibitor” (Eur J Med Chem, 2019).

Columns and labels:
Mus musculus [1] = assay: Effect on plasma ALT level in apoE knockout mouse fed with western-type diet at 12.5 to 40 mg/kg/day, ig for 7 weeks; format: ADME, organism-based; details: in vivo, po, 1176 h
Procedure, shortened: (§1)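 ApoE KO mice on Western-type diet, dosed by gavage at 12.5 or 40 mg/kg/day for 7 weeks, n = 10. Blood collected at 20 weeks of age. Plasma SM measured by a previously reported method. ALT and AST read on an automated biochemical analyzer.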

[2] = biological target: T1, Phosphatidylcholine:ceramide cholinephosphotransferase 1 (Homo sapiens, UniProt Q86VZ5); assay: (§2) Inhibition of purified SMS1 (unknown origin) using C6-NBD-Ceramide and DMPC as substrates preincubated for 5 mins followed by substrate addition and measured after 30 mins by TLC or HPLC method
T1 sequence (Q86VZ5 whole entry): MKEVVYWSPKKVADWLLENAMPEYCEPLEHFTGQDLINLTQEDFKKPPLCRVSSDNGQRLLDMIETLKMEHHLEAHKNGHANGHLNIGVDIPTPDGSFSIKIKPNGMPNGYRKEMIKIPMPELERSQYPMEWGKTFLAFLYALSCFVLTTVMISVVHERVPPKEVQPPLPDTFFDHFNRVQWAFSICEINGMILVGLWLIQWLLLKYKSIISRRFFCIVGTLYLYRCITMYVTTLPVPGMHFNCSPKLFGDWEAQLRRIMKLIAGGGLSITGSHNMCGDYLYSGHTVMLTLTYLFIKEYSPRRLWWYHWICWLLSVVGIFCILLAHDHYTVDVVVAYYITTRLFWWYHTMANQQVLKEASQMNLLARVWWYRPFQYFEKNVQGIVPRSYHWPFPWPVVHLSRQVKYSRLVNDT
Procedure, shortened: (§3)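 Purified SMS1 or SMS2 in DDM detergent buffer; inhibitor in DMSO pre-incubated 5 min at room temperature, then C6-NBD-ceramide and DMPC added, 30 min at 37 °C; ethanol quench, TLC or HPLC read-out. Activity expressed as percent of no-inhibitor vehicle; IC50 from ten (SMS1) or eight (SMS2) concentrations, mean ± SD, n = 3.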

[3] = biological target: T2, Phosphatidylcholine:ceramide cholinephosphotransferase 1 (Homo sapiens) (UniProt Q86VZ5); assay: as §2; procedure, shortened: as §3
T2 sequence (whole entry): T1 sequence (Q86VZ5 whole entry)

[4] = MRT (0 to 8 hrs) in C57BL/6J mouse at 100 mg/kg/day, ig by HPLC-MS/MS analysis; format: ADME, organism-based; details: in vivo, po
Procedure, shortened: (§4)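 Male C57BL/6J mice (6–8 weeks, ~20 g), fasted 12 h, given a single intragastric dose of 25, 50 or 100 mg/kg in 10% DMSO/30% PEG/0.9% NaCl. Retro-orbital blood at 5 min to 8 h; plasma protein-precipitated with methanol plus internal standard, assayed by LC-MS/MS; noncompartmental analysis. Mean ± SD, n = 6.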

[5] = Ratio of drug level in liver to plasma in C57BL/6J mouse at 100 mg/kg/day, ig qd for 7 days measured on day 7; format: ADME, organism-based; details: po
Procedure, shortened: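 C57BL/6J mice dosed intragastrically at 100 mg/kg once daily for 7 days; compound levels in liver and blood measured on day 7, n = 5.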

Mus musculus [6] = assay: Anti-atherosclerotic activity in apoE knockout mouse fed with western-type diet assessed as reduction in CD4+/CD8+ cell ratio at 40 mg/kg/day, ig for 7 weeks by flow cytometric analysis relative to control; format: functional; set-up: scale not given: the % may be the effect or the level left
Procedure, shortened: (§5)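 ApoE KO mice started at 8 weeks old on Western-type diet for 6 weeks. Then dosed by gavage daily with vehicle, 12.5 or 40 mg/kg for 7 weeks with the diet continued, 10 mice per group. Blood single-cell suspensions stained with antibodies in PBS and analysed by flow cytometry. Mean ± SD, n = 5.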

Mus musculus [7] = assay: Effect on plasma AST level in apoE knockout mouse fed with western-type diet at 12.5 to 40 mg/kg/day, ig for 7 weeks; format: ADME, organism-based; details: in vivo, po, 1176 h; procedure, shortened: as §1
Mus musculus [8] = assay: Anti-atherosclerotic activity in apoE knockout mouse fed with western-type diet assessed as reduction in plasma SM level at 12.5 mg/kg/day, ig for 7 weeks relative to control; format: functional; set-up: scale not given: the % may be the effect or the level left; procedure, shortened: as §1
Mus musculus [9] = assay: Anti-atherosclerotic activity in apoE knockout mouse fed with western-type diet assessed as reduction in macrophage content at 40 mg/kg/day, ig for 7 weeks by immunostaining assay relative to control; format: functional; set-up: scale not given: the % may be the effect or the level left
Procedure, shortened: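 ApoE KO mice on Western-type diet, dosed by gavage at 12.5 or 40 mg/kg/day for 7 weeks. Aortic root sections 4 µm thick immunostained with MOMA-2: primary antibody 1 h at room temperature, biotinylated secondary, HRP-streptavidin, DAB, hematoxylin counterstain. Stained area quantified and expressed relative to vehicle.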

Mus musculus [10] = assay: Anti-atherosclerotic activity in apoE knockout mouse fed with western-type diet assessed as reduction in monocyte count at 40 mg/kg/day, ig for 7 weeks by flow cytometric analysis relative to control; format: functional; set-up: scale not given: the % may be the effect or the level left; procedure, shortened: as §5
[11] = AUC (0 to 8 hrs) in C57BL/6J mouse at 25 mg/kg/day, ig by HPLC-MS/MS analysis; format: ADME, organism-based; set-up: dose 25 mg/kg/day, time < 8 hr, route intragastric; details: in vivo, po
Procedure, shortened: (§6)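 Male C57BL/6J mice, six to eight weeks old, about 20 g, fasted 12 h with free water. Given a single intragastric dose of 25, 50 or 100 mg/kg in 10% DMSO/30% PEG-100/0.9% NaCl. Blood taken retro-orbitally at 5 min to 8 h. Plasma protein-precipitated with methanol plus internal standard, then HPLC-MS/MS on a C18 column. Noncompartmental analysis, n = 6.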

[12] = Tmax in C57BL/6J mouse at 50 mg/kg/day, ig by HPLC-MS/MS analysis; format: ADME, organism-based; details: in vivo, po; procedure, shortened: as §4
Mus musculus [13] = assay: Anti-atherosclerotic activity in apoE knockout mouse fed with western-type diet assessed as reduction in CD11b+/CD11c+ dendritic cells at 40 mg/kg/day, ig for 7 weeks by flow cytometric analysis relative to control; format: functional; set-up: scale not given: the % may be the effect or the level left; procedure, shortened: as §5
[14] = Cmax in C57BL/6J mouse at 100 mg/kg/day, ig by HPLC-MS/MS analysis; format: ADME, organism-based; set-up: dose 100 mg/kg/day, route intragastric; details: in vivo, po; procedure, shortened: as §6
[15] = Cmax in C57BL/6J mouse at 50 mg/kg/day, ig by HPLC-MS/MS analysis; format: ADME, organism-based; set-up: dose 50 mg/kg/day, route intragastric; details: in vivo, po; procedure, shortened: as §6
[16] = MRT (0 to infinity) in C57BL/6J mouse at 25 mg/kg/day, ig by HPLC-MS/MS analysis; format: ADME, organism-based; details: in vivo, po; procedure, shortened: as §4
[17] = biological target: T3, Phosphatidylcholine:ceramide cholinephosphotransferase 2 (Mus musculus) (UniProt Q9D4B1); assay: Inhibition of SMS2 in C57BL/6J mouse bone marrow derived macrophages after 17 hrs
T3 sequence (whole entry): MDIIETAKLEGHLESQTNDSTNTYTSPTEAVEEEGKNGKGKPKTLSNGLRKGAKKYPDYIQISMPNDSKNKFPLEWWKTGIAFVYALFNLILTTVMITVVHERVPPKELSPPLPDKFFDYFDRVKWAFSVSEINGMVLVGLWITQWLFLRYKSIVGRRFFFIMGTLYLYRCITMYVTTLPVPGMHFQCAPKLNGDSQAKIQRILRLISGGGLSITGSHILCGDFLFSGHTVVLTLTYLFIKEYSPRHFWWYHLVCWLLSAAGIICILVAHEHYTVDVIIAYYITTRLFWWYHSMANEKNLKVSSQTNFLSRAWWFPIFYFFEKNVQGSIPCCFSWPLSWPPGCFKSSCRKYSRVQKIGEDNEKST

## CCc1ccccc1COc1ccccc1C(=O)Nc1cccnc1
Mus musculus [1]
  Activity: Non-Toxic
[2]
  IC50: 134 µM
[3]
  inhibition: Dose-dependent effect
[4]
  MRT: 1.66 h
[5]
  Kp at 168 h: 5
Mus musculus [6]
  Activity: 37%
Mus musculus [7]
  Activity: Non-Toxic
Mus musculus [8]
  Activity: 25%
Mus musculus [9]
  Activity: 55%
Mus musculus [10]
  Activity: 50%
[11]
  AUC at 8 h: 1990 ng·h/mL
[12]
  Tmax: 4.8 min
Mus musculus [13]
  Activity: 57%
[14]
  Cmax: 14100 ng/mL
[15]
  Cmax: 6120 ng/mL
[16]
  MRT inf: 3.64 h
[17]
  inhibition: Dose-dependent effect
